Experimental findings from ChEMBL document CHEMBL1144553, “alpha-Biphenylsulfonylamino 2-methylpropyl phosphonates: enantioselective synthesis and selective inhibition of MMPs” (Bioorg Med Chem, 2007) are described below.

Experiment [1] concerns the target T1, Interstitial collagenase (Homo sapiens) (UniProt P03956).
T1 sequence (whole entry): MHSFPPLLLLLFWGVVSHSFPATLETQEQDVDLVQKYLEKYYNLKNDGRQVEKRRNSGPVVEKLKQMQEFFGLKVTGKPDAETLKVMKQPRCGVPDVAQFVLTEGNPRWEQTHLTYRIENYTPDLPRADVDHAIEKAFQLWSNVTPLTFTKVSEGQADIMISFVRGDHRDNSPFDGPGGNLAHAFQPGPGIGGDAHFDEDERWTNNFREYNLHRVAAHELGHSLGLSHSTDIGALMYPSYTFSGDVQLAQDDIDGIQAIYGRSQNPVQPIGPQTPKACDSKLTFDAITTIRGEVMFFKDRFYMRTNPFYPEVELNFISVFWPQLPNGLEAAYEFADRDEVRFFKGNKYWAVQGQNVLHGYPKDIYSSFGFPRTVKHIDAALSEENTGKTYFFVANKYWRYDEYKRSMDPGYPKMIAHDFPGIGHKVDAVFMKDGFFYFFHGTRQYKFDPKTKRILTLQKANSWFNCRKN
In words: Inhibition of human recombinant MMP1 at 100 uM.

The next experiment deals with Neutrophil collagenase (Homo sapiens, UniProt P22894). In words: Inhibition of MMP8.
Sequence of Neutrophil collagenase (P22894 whole entry): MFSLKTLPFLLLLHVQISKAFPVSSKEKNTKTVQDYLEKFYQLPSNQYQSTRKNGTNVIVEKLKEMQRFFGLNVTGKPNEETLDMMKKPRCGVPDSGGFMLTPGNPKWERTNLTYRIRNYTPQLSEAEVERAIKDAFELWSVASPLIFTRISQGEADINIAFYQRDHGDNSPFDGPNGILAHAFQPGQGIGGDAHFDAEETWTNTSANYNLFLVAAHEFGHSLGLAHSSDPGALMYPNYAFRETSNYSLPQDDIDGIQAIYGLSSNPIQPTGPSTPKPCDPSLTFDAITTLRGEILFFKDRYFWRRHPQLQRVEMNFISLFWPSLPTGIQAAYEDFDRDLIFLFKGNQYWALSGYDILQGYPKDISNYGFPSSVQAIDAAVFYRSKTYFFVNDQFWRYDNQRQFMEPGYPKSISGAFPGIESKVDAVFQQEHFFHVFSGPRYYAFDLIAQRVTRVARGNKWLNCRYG
For experiment [2], the target named is T2, Matrix metalloproteinase-9 (Homo sapiens, UniProt P14780). In words: Inhibition of human recombinant MMP9 expressed in mouse myeloma cells. It counts as cell-based. The essentials: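 Human pro-MMP-9 expressed in transfected mouse myeloma cells, APMA-activated (1 mM, 1 h, 37 °C) and used at 2.7 nM final. Preincubated 4 h at 25 °C with inhibitor at seven concentrations in Tris pH 7.5/CaCl2/Brij 35 buffer with 1% DMSO. Fluorogenic Mca-Lys-Pro-Leu-Gly-Leu-Dpa-Ala-Arg-NH2 hydrolysis (ex 325/em 400 nm) was read every 15 s for 20 min, in triplicate. IC50 via Vi/Vo = 1/(1+[I]/IC50).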
T2 sequence (P14780 whole entry): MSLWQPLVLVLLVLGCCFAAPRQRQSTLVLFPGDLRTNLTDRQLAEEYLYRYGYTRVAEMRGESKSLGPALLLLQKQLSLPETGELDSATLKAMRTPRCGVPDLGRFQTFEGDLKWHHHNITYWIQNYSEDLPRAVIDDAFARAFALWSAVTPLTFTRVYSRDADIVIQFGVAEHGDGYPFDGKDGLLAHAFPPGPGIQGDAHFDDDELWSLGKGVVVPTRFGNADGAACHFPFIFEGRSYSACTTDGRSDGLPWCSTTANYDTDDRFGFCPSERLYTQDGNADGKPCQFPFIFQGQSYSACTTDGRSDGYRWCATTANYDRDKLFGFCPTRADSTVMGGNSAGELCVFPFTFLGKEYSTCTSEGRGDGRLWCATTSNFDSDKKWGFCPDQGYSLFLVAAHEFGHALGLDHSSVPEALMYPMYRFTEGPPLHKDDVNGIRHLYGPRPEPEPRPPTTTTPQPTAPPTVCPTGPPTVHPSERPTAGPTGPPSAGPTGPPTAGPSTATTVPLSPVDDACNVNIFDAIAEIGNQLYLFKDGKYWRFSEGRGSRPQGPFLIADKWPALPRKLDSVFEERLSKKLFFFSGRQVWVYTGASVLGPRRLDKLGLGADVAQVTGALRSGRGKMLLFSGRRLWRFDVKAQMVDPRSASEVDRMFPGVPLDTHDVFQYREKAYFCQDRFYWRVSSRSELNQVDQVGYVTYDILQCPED

Experiment [3] concerns the target 72 kDa type IV collagenase (Homo sapiens, UniProt P08253). In words: Inhibition of human recombinant MMP2 expressed in mouse myeloma cells. It counts as cell-based. The essentials: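 Recombinant human pro-MMP-2 from transfected mouse myeloma cells, activated with APMA (2 mM, 1 h, 37 °C) and used at 2.9 nM final. It was preincubated 4 h at 25 °C with inhibitor (seven concentrations) in Tris 50 mM pH 7.5 buffer with 1% DMSO. Mca-Lys-Pro-Leu-Gly-Leu-Dpa-Ala-Arg-NH2 fluorescence (ex 325/em 400 nm) was read every 15 s for 20 min, in triplicate. IC50 from Vi/Vo = 1/(1+[I]/IC50).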

Experiment [4] has as its target T3, Collagenase 3 (Homo sapiens, UniProt P45452). Nature of the experiment: Inhibition of MMP13. The essentials: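 Purchased pro-MMP-13 was APMA-activated (1 mM, 0.5 h, 37 °C) and used at 0.66 nM final. It was preincubated with inhibitor (seven concentrations) for 4 h at 25 °C in Tris pH 7.5 buffer with CaCl2, Brij 35 and 1% DMSO. Cleavage of Mca-Lys-Pro-Leu-Gly-Leu-Dpa-Ala-Arg-NH2 was followed by fluorescence (ex 325/em 400 nm) every 15 s for 20 min, in triplicate. IC50 fitted to Vi/Vo = 1/(1+[I]/IC50).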

Experiment [5] deals with T4, Stromelysin-1 (Homo sapiens, UniProt P08254). Nature of the experiment: Inhibition of MMP3 at 100 uM.
Target sequence in this assay (P08254 100-477 limits assumed): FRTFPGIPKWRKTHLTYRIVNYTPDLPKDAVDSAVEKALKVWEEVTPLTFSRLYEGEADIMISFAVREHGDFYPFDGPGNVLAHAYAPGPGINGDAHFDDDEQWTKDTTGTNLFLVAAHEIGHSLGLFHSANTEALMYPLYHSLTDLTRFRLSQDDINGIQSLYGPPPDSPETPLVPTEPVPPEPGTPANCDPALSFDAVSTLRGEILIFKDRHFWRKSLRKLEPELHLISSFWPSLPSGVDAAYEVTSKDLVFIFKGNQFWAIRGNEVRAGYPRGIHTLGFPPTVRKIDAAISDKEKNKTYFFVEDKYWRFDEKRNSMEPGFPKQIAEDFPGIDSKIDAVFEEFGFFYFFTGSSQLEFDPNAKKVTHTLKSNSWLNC
Another experiment addresses T5, Matrilysin (Homo sapiens, UniProt P09237).
T5 sequence (P09237 whole entry): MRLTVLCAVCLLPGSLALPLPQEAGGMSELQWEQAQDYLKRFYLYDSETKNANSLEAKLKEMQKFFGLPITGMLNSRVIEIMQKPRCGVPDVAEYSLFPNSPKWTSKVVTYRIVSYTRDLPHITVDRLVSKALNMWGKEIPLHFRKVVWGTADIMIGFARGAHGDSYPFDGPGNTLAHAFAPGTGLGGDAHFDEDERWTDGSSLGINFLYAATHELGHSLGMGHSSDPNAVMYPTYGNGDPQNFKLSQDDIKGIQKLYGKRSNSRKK
Nature of the experiment: Inhibition of MMP7. The essentials: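 Pro-MMP-7 from a commercial source, activated with APMA (1 mM, 1 h, 37 °C) and used at 2.4 nM final. It was preincubated 4 h at 25 °C with inhibitor at seven concentrations in Tris pH 7.5 buffer (CaCl2, Brij 35, 1% DMSO). Mca-Lys-Pro-Leu-Gly-Leu-Dpa-Ala-Arg-NH2 cleavage was monitored fluorimetrically (ex 325/em 400 nm) every 15 s for 20 min, in triplicate. IC50 via Vi/Vo = 1/(1+[I]/IC50).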

For experiment [6], the target named is T6, Matrix metalloproteinase-14 (Homo sapiens, UniProt P50281). In words: Inhibition of MMP14. The essentials:
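Commercial MMP-14 at 1 nM final, preincubated 4 h at 25 °C with inhibitor at seven concentrations in Tris 50 mM pH 7.5/NaCl/CaCl2/Brij 35 buffer with 1% DMSO. Read-out was fluorogenic substrate Mca-Lys-Pro-Leu-Gly-Leu-Dpa-Ala-Arg-NH2 hydrolysis (ex 325, em 400 nm), recorded every 15 s for 20 min, in triplicate. IC50 from Vi/Vo = 1/(1+[I]/IC50).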

In experiment [7] the target is T4, Stromelysin-1. Nature of the experiment: Inhibition of MMP3. The essentials:
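Purchased MMP-3 at 1 nM final was preincubated with inhibitor (seven concentrations) for 4 h at 25 °C in Tris pH 7.5 assay buffer containing CaCl2, Brij 35 and 1% DMSO. Substrate was Mca-Arg-Pro-Lys-Pro-Val-Glu-Nva-Trp-Arg-Lys(Dnp)-NH2, with fluorescence (ex 325/em 400 nm) read every 15 s over 20 min, in triplicate. IC50 from initial velocities via Vi/Vo = 1/(1+[I]/IC50).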
Target sequence in this assay (P08254 whole entry): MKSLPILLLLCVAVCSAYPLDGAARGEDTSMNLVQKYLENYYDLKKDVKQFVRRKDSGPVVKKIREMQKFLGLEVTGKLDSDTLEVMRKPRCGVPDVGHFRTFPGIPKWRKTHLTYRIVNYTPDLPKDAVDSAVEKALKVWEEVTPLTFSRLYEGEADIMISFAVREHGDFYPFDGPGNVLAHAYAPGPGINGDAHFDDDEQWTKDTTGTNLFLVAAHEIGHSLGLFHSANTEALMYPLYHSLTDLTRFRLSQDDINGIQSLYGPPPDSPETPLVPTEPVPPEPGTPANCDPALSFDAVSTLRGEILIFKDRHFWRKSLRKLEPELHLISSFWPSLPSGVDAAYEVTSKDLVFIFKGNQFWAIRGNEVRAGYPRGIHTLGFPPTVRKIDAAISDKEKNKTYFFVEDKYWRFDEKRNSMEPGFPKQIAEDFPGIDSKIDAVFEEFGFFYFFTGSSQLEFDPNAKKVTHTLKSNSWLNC

Another experiment concerns the target T7, Interstitial collagenase (Homo sapiens, UniProt P03956).
T7 sequence (P03956 whole entry): T1 sequence (whole entry)
In words: Inhibition of MMP1. The essentials: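 Pro-MMP-1 from a commercial source, activated with APMA (2 mM, 1 h, 37 °C). Enzyme at 0.20 nM final was preincubated 4 h at 25 °C with inhibitor at seven concentrations in Tris 50 mM pH 7.5, NaCl, CaCl2, Brij 35 and 1% DMSO. Mca-Lys-Pro-Leu-Gly-Leu-Dpa-Ala-Arg-NH2 was added and fluorescence (ex 325/em 400 nm) read every 15 s for 20 min, in triplicate. IC50 from Vi/Vo = 1/(1+[I]/IC50).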

For experiment [8], the target named is T2, Matrix metalloproteinase-9. Nature of the experiment: Inhibition of human recombinant MMP9 expressed in mouse myeloma cells at 100 uM. In kind it is cell-based.
Experiment [9] addresses T6, Matrix metalloproteinase-14. Particulars: 100 uM.
The target of experiment [10] is T8, Matrilysin (Homo sapiens) (UniProt P09237).
T8 sequence (whole entry): T5 sequence (P09237 whole entry)
In words: Inhibition of MMP7 at 100 uM.

For experiment [11], the target named is T3, Collagenase 3. Nature of the experiment: Inhibition of MMP13 at 100 uM.

Sequence of 72 kDa type IV collagenase (P08253 whole entry): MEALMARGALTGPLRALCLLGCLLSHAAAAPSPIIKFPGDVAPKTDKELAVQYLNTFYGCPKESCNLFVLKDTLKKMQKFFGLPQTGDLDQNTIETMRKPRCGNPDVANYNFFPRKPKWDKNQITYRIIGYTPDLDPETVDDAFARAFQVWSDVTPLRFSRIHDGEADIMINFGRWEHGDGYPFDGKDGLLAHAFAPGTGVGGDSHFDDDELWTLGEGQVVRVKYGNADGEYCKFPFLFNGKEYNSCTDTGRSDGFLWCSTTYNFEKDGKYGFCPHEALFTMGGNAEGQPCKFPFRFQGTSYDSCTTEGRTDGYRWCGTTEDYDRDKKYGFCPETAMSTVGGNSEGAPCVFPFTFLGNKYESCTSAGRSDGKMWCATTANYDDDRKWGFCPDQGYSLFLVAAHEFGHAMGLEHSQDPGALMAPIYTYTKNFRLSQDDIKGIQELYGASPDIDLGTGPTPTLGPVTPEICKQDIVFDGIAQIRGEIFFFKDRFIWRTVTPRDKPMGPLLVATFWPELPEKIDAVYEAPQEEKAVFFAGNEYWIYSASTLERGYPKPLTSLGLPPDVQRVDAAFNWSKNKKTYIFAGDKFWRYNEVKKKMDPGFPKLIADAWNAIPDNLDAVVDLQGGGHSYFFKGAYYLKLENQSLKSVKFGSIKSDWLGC

For `COc1ccc(CCc2ccc(S(=O)(=O)N[C@@H](C(C)C)P(=O)(O)O)cc2)cc1`, the inhibition in [1] is 9%; against Stromelysin-1 [5], 31%. The IC50 on Neutrophil collagenase was determined as 110 nM; in experiment [2], 680 nM; in experiment [3] it was 790 nM; against Collagenase 3 [4] it was 480 nM; against Matrilysin, 130000 nM; in experiment [6], 40000 nM.

For the compound `CC(C)[C@H](NS(=O)(=O)c1ccc(-c2ccc(F)cc2)cc1)P(=O)(O)O`, the IC50 on Stromelysin-1 [7] stood at 150 nM; against Neutrophil collagenase, 1.1 nM; in experiment [2], 59 nM; at Interstitial collagenase, 160 nM; in experiment [3], 20 nM; at Collagenase 3 [4] it was 13 nM. Besides, the IC50 against Matrilysin came out at 1400 nM; in experiment [6], 32 nM.

Take `Cc1cccc(-c2ccc(S(=O)(=O)N[C@@H](C(C)C)P(=O)(O)O)cc2)c1`: the IC50 at Stromelysin-1 [7] was 230 nM; against Neutrophil collagenase, 0.4 nM; in [2], 64 nM; at Interstitial collagenase, 320 nM; in experiment [3], 24 nM; at Collagenase 3 [4] it was 15 nM. Further, the IC50 came to 1100 nM against Matrilysin and 26 nM in experiment [6].

On to `COc1ccc(-c2ccc(S(=O)(=O)N[C@H](C(C)C)P(=O)(O)O)cc2)cc1`, for which the inhibition was found to be 5% in experiment [1]; 40% in experiment [8]; 63% in experiment [9]; 17% in experiment [10]; 16% against Stromelysin-1 [5]; 68% at Collagenase 3 [11]. Moreover, the IC50 in experiment [3] amounted to 1100 nM.

For `CC(C)[C@H](NS(=O)(=O)c1ccc(-c2ccc(Cl)cc2)cc1)P(=O)(O)O`, the IC50 was 28 nM at Stromelysin-1 [7]; 0.81 nM against Neutrophil collagenase; 21 nM in experiment [2]; 77 nM against Interstitial collagenase; 8.7 nM in [3]; 5.3 nM against Collagenase 3 [4]. Further, the figures for the 50% inhibitory concentration (IC50) (against Matrilysin; in experiment [6]) were 1700 nM and 47 nM, respectively.

Consider `CC(C)[C@H](NS(=O)(=O)c1ccc(CCc2ccccc2)cc1)P(=O)(O)O`, for which the inhibition in experiment [1] stood at 33%; at Stromelysin-1 [5], 34%. Further, the IC50 on Neutrophil collagenase worked out at 260 nM; in experiment [2] it was 7100 nM; in experiment [3], 980 nM; against Collagenase 3 [4] it was 820 nM; at Matrilysin, 50000 nM; in experiment [6], 6000 nM.

As for `CCOc1ccc(-c2ccc(S(=O)(=O)N[C@@H](C(C)C)P(=O)(O)O)cc2)cc1`, the IC50 amounted to 12 nM on Stromelysin-1 [7]; 0.37 nM on Neutrophil collagenase; 0.56 nM in [2]; 450 nM against Interstitial collagenase; 0.39 nM in experiment [3]; 1.1 nM on Collagenase 3 [4]. The IC50 was found to be 450 nM against Matrilysin and 11 nM in [6].

As to `COc1ccc(-c2ccc(S(=O)(=O)N[C@@H](C(C)C)P(=O)(O)O)cc2)cc1`, the IC50 is 52 nM on Stromelysin-1 [7]; 8 nM in [2]; 150 nM against Interstitial collagenase; 1.5 nM in experiment [3]; 2.6 nM against Collagenase 3 [4]; 460 nM at Matrilysin. Also, inhibition in experiment [6] was half-maximal at 79 nM (IC50).

With `Cc1ccc(-c2ccc(S(=O)(=O)N[C@@H](C(C)C)P(=O)(O)O)cc2)cc1`, the IC50 against Stromelysin-1 [7] amounted to 45 nM; on Neutrophil collagenase it was 0.39 nM; in [2] it was 4.1 nM; against Interstitial collagenase, 98 nM; in experiment [3], 2.3 nM; at Collagenase 3 [4] it was 3.3 nM. Also, the IC50 stood at 150 nM on Matrilysin and 11 nM in [6].

Consider `CC(C)[C@H](NS(=O)(=O)c1ccc(-c2cccc(F)c2)cc1)P(=O)(O)O`, for which the IC50 turned out to be 1200 nM at Stromelysin-1 [7]; 2.4 nM against Neutrophil collagenase; 170 nM in experiment [2]; 590 nM against Interstitial collagenase; 53 nM in experiment [3]; 63 nM on Collagenase 3 [4]. In addition, the IC50 against Matrilysin was determined as 20000 nM; in [6] it was 180 nM.

For the compound `CC(C)Oc1ccc(-c2ccc(S(=O)(=O)N[C@@H](C(C)C)P(=O)(O)O)cc2)cc1`, the IC50 on Stromelysin-1 [7] amounted to 36 nM; on Neutrophil collagenase, 1.5 nM; in experiment [2], 24 nM; against Interstitial collagenase, 600 nM; in experiment [3], 1.8 nM; at Collagenase 3 [4], 4.2 nM. The IC50 on Matrilysin amounted to 2000 nM; in experiment [6] it was 130 nM.

`CC(C)[C@H](NS(=O)(=O)c1ccc(-c2cccc(Cl)c2)cc1)P(=O)(O)O`: the IC50 against Stromelysin-1 [7] came out at 440 nM; against Neutrophil collagenase, 1.3 nM; in [2], 160 nM; against Interstitial collagenase, 320 nM; in [3], 30 nM; against Collagenase 3 [4] it was 24 nM. The values for the IC50 (on Matrilysin; in experiment [6]) were 2900 nM and 75 nM, respectively.

A word on the inhibition: it is the share of the control response that was lost under treatment. Broadly, the IC50 is the midpoint of a concentration-inhibition curve.
